Source: ChEMBL document CHEMBL1139136, “Synthesis of novel diaryl ethers and their evaluation as antimitotic agents” (Bioorg Med Chem Lett, 2007)
The source made the active and inactive calls. The rule behind the calls is not given here.

Assays:
HL-60 = assay: Antiproliferative activity against human HL60 cells; format: functional, cell-based
In short: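 Human myeloid leukemia HL-60 cells; antiproliferative IC50 (µM) by a previously described protocol, each series repeated independently at least two to three times.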

Tubulin (Homo sapiens) [1] = molecular target: T1, Tubulin (Homo sapiens) (UniProt P68371+Q9H4B7+P0DPH7+P68366+Q13509+Q71U36+P04350+Q3ZCM7+P07437+P68363+Q9BQE3+Q6PEY2+Q13885+Q9BVA1+Q9BUF5); assay: Inhibition of tubulin polymerization at 10 ug/ml; format: protein-complex assay
In short: (§1)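 Kit-based tubulin assembly assay with compounds dissolved in DMSO. All components go into wells held at 0 °C and a baseline is set at 340 nm. Assembly is read at 0 °C and then at 37 °C. Results are percent inhibition against a vehicle control at each tested concentration.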

Tubulin (Homo sapiens) [2] = molecular target: T1, Tubulin (Homo sapiens); assay: Inhibition of tubulin polymerization at 20 ug/ml; format: protein-complex assay
Tubulin (Homo sapiens) [3] = molecular target: T1, Tubulin (Homo sapiens); assay: Inhibition of tubulin polymerization at 1 ug/ml; format: protein-complex assay; in short: as §1
Tubulin (Homo sapiens) [4] = molecular target: T1, Tubulin (Homo sapiens); assay: Inhibition of tubulin polymerization at 3 ug/ml; format: protein-complex assay; in short: as §1

**Q.** With `COC(=O)c1ccc(Oc2ccc(OC)c(OC)c2)c(N)c1` as the compound, how does the IC50 (HL-60) read?
**A.** > 20 µM

**Q.** For `CCOC(=O)c1ccc(Oc2ccc(Cl)cc2)cc1`, which IC50 (HL-60) is on record?
**A.** > 20 µM

**Q.** Which IC50 (HL-60) does the source give for `COC(=O)c1cccc(Oc2ccc(OC)c(F)c2)c1` here?
**A.** > 20 µM

**Q.** For `CCOC(=O)c1ccc(Oc2ccc(F)c(F)c2)cc1`, which IC50 (HL-60) is on record?
**A.** > 30 µM

**Q.** For `COc1ccc(Oc2ccc(C(=O)O)cc2)cc1F`, which IC50 (HL-60) is on record?
**A.** > 30 µM

**Q.** For `CCOC(=O)c1ccc(Oc2ccc(OC)c(OC)c2)cc1`, which IC50 (HL-60) is on record?
**A.** > 20 µM

**Q.** `COc1ccc(Oc2c(OC)cccc2OC)cc1F` was tested. Which IC50 (HL-60) did it give?
**A.** > 20 µM

**Q.** Which inhibition (Tubulin (Homo sapiens) [1]) does the source give for `CCOC(=O)c1ccc(Oc2ccc(OC)c(OC)c2)cc1O` here?
**A.** 5.5%

**Q.** And the IC50 (HL-60)?
**A.** 1.5 µM

**Q.** And the inhibition (Tubulin (Homo sapiens) [2])?
**A.** 13.3%

**Q.** `CCOC(=O)c1ccc(Oc2ccc(F)c(F)c2)cc1O` was tested. Which IC50 (HL-60) did it give?
**A.** > 30 µM

**Q.** For `COC(=O)c1cccc(Oc2ccc(N(C)C)cc2)c1`, which IC50 (HL-60) is on record?
**A.** > 20 µM

**Q.** `CCOC(=O)c1ccc(Oc2ccc(OC)cc2)cc1O` was tested. Which IC50 (HL-60) did it give?
**A.** > 30 µM

**Q.** For `COc1ccc(Oc2ccc(C(=O)NC3CC3)cc2)cc1F`, which inhibition (Tubulin (Homo sapiens) [1]) is on record?
**A.** 8.7%

**Q.** What about the IC50 (HL-60) of the same compound?
**A.** 14.1 µM

**Q.** Which IC50 (HL-60) does the source give for `COC(=O)c1cccc(Oc2ccc(OC)cc2)c1` here?
**A.** > 20 µM

**Q.** Which IC50 (HL-60) does the source give for `CCOC(=O)c1ccc(Oc2ccc(OC)c(F)c2)cc1O` here?
**A.** > 30 µM

**Q.** With `CCOC(=O)c1ccc(Oc2ccc(N(C)C)cc2)cc1` as the compound, how does the IC50 (HL-60) read?
**A.** > 20 µM

**Q.** For `COC(=O)c1ccc(Oc2ccc(OC)c(OC)c2)c([N+](=O)[O-])c1`, which IC50 (HL-60) is on record?
**A.** > 20 µM

**Q.** How did the IC50 (HL-60) turn out when `COc1ccc(Oc2ccc(C(=O)N(C)OC)cc2)cc1F` was run?
**A.** > 30 µM

**Q.** For `COC(=O)c1ccc(Oc2ccc(OC)cc2)c(N)c1`, which IC50 (HL-60) is on record?
**A.** > 20 µM

**Q.** With `CCOC(=O)c1ccc(Oc2ccc(OC)cc2)cc1` as the compound, how does the IC50 (HL-60) read?
**A.** > 20 µM

**Q.** With `COc1cccc(OC)c1Oc1ccc(C#N)cc1` as the compound, how does the IC50 (HL-60) read?
**A.** > 20 µM

**Q.** With `COC(=O)c1ccc(Oc2ccc(OC)cc2)c(I)c1` as the compound, how does the IC50 (HL-60) read?
**A.** > 20 µM

**Q.** `CCOC(=O)c1ccc(Oc2ccc(N(C)C)cc2)cc1O` was tested. Which IC50 (HL-60) did it give?
**A.** > 30 µM

**Q.** For `CCOC(=O)c1ccc(Oc2ccc(C#N)cc2)cc1`, which IC50 (HL-60) is on record?
**A.** > 20 µM

**Q.** For `COC(=O)c1ccc(Oc2ccc(OC)cc2)c([N+](=O)[O-])c1`, which IC50 (HL-60) is on record?
**A.** > 20 µM

**Q.** How did the inhibition (Tubulin (Homo sapiens) [1]) turn out when `COc1cccc(OC)c1Oc1ccc(N(C)C)cc1` was run?
**A.** 12.5%

**Q.** What about the IC50 (HL-60) of the same compound?
**A.** 11.4 µM

**Q.** Which inhibition (Tubulin (Homo sapiens) [1]) does the source give for `CCOC(=O)c1ccc(Oc2ccc(OC)c(F)c2)cc1` here?
**A.** 12.5%

**Q.** What about the IC50 (HL-60) of the same compound?
**A.** 3.5 µM

**Q.** For `COc1ccc(S(=O)(=O)Nc2cccnc2Nc2ccc(O)cc2)cc1` [ABT-751], which inhibition (Tubulin (Homo sapiens) [3]) is on record?
**A.** 40%

**Q.** What about the inhibition (Tubulin (Homo sapiens) [1]) of the same compound?
**A.** 96.3%

**Q.** And the IC50 (HL-60)?
**A.** 0.34 µM

**Q.** What about the inhibition (Tubulin (Homo sapiens) [4]) of the same compound?
**A.** 74.6%

**Q.** How did the IC50 (HL-60) turn out when `COc1ccc(Oc2ccc(C(=O)NCCc3ccccc3)cc2)cc1F` was run?
**A.** 20.6 µM

**Q.** What does the source list for `COC(=O)c1ccc(Oc2ccc(OC)c(OC)c2)c(I)c1`?
**A.** Activity (Tubulin (Homo sapiens) [1]): inactive; IC50 (HL-60): 5.62 µM

**Q.** Which IC50 (HL-60) does the source give for `COC(=O)c1cccc(Oc2ccc(C#N)cc2)c1` here?
**A.** > 20 µM
